From PubChem
RGS4 pot = RGS4 potentiators or activators, primary screen, cell-based, HEK293 M3R inducible RGS4, calcium flux; carbachol calcium flux Fluo4; active compounds read low; B-score at 10 µM; 0.92% of 310,000 active;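 active = B-score of the integrated calcium signal more than 4 SD below the library mean, with starting fluorescence not abnormally high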;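 also: negative B-score means reduced calcium response which marks RGS4 activation or potentiation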
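System: HEK293 FlpIn-TREx cells, stable M3R, doxycycline-inducible RGS4. Timing: overnight RGS4 induction, 30 min dye load 37 °C, 20 min compound RT. Also added: carbachol, ECmax concentration. Measured by: Fluo4 fluorescence kinetic imaging of calcium. Evaluation: integrated calcium ratio converted to B score.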
MrgX1 ag = agonists of human MrgX1 receptor, primary screen, HEK293 cells, Fluo-4 calcium flux. 0.44% of 310,000 active. Fluo-4 calcium fluorescence, agonist mode; active compounds read high. B-score at 10 µM;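 active = calcium response B-score plate-corrected fluorescence ratio at least 3 library SD, with starting fluorescence B-score inside 5 SD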
Target sequence (Q96LB2 whole entry, looked up): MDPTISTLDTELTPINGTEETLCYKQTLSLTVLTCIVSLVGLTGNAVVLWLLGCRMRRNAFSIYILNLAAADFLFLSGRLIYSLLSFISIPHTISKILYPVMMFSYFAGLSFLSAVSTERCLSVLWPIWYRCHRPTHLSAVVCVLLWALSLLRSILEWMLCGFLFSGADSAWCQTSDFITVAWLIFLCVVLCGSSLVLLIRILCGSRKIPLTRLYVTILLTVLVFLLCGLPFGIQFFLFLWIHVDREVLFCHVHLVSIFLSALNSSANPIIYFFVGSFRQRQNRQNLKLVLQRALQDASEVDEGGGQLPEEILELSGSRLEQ
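Assay system: stable human MrgX1 HEK293 cell line. Quantity: 15,000 cells per well. Schedule: cells plated overnight, dye loaded 0.5 h 37 °C, 0.5 h room temperature. Detection: Fluo-4 NW calcium-flux fluorescence, kinetic read. Read-out basis: peak-minus-minimum fluorescence over baseline, converted to B scores. Control set: positive and negative control wells on each plate.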
MrgX1 allo act = positive allosteric modulators of MrgX1, primary screen, HEK293 cells, Fluo-4 calcium flux. B-score at 10 µM. 0.63% of 310,000 active. Mas-related G-protein coupled receptor member X1 (Homo sapiens), Q96LB2. FDSS; active compounds read high. AID 588675, 2011;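 active = plate-corrected calcium response at least 3 library SD above typical, normal starting fluorescence, not activating the receptor alone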;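 also: compound read alongside a low EC10 to EC30 dose of BAM8-22 agonist; peak minus trough fluorescence over baseline measured at the second addition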
MrgX1 antag = antagonists of human MrgX1 receptor, primary screen, HEK293 cells, Fluo-4 calcium flux. Mas-related G-protein coupled receptor member X1 (Homo sapiens), Q96LB2. BAM8-22 antagonism; active compounds read low. B-score at 10 µM. 1.3% of 310,000 active;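 active = calcium-response B-score plate-corrected more than 3 library SD below zero, starting fluorescence within 5 deviations, no agonist response on first addition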;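 also: peak minus trough fluorescence over baseline after final BAM8-22 challenge near maximal dose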
RGS4 inh = RGS4 inhibitors, primary screen, cell-based, HEK293 M3R inducible RGS4, calcium flux; Regulator of G-protein signaling 4 (Homo sapiens), P49798; Fluo-4 calcium flux; active compounds read high; triggered by carbachol at its EC20; B-score at 10 µM; 0.45% of 310,000 active;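 active = B-score, a plate-corrected calcium signal, over three deviations above library mean, with baseline fluorescence within five deviations of library mean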;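 also: RGS4 expression induced by doxycycline in cells with stable M3 receptor; B-score is computed from the integrated fluorescence ratio over baseline after carbachol; higher B-score means a larger calcium signal and so more RGS4 inhibition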
Target sequence (P49798 whole entry, looked up): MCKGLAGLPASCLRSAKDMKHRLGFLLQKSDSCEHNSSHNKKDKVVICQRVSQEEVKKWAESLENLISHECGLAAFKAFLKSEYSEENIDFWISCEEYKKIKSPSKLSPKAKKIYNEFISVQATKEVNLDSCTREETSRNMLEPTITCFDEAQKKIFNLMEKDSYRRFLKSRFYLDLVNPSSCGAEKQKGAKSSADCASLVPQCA
RGS4 act valid = reduced carbachol calcium response, RGS4-induced M3R cells, confirmation, RGS4 activator project, cell-based, HEK293 M3R/RGS4 inducible, calcium flux, duplicate | shares compounds with RGS4 pot | 89% of 1,100 active | inhibition, % at 10 µM | AID 602282, 2012 | carbachol calcium flux Fluo4;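 active = inhibition above 3 SD of the buffer control wells, cut at about 41% in these data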;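 also: signal is the integrated peak-minus-minimum Fluo4 fluorescence over baseline ratio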
M3R Ca counter = activity in cells without induced RGS4 expression | HEK293 M3R non-induced RGS4, Fluo4 calcium flux; after carbachol challenge at its EC90 | AID 602283 | inhibition, % at 10 µM | 82% of 1,100 active | shares compounds with RGS4 pot;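 active = inhibition exceeding 3 SD of buffer-only control wells, cut at about 26% in these data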;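 also: percent drop in integrated peak-minus-baseline over baseline Fluo4 ratio after carbachol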
MrgX1 antag conf = MrgX1 receptor antagonists, duplicate retest, confirmation, HEK293 cells, Fluo-4 calcium flux. BAM8-22 calcium flux; active compounds read low. remaining BAM8-22 calcium response % of control (active compounds read low), % at 10 µM. shares compounds with MrgX1 antag. 19% of 2,300 active;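 active = remaining agonist calcium response no higher than 100% minus 3 SD of agonist-only control wells, with starting fluorescence near control levels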;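 also: agonist BAM8-22 given at a near maximal EC90 to ECmax level; peak minus minimum fluorescence divided by baseline after agonist addition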
HEK293 Ca flux = nonspecific calcium signal in parental HEK293, confirmation, counter-screen for MrgX1 antagonist project, parental HEK293 cells, Fluo-4 calcium flux; fluorescence ratio F(max-min)/F0 at 10 µM; AID 624111, 2012; shares compounds with MrgX1 antag; Fluo-4 calcium fluorescence, FDSS; 2% of 4,000 active;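 active = duplicate-averaged calcium fluorescence ratio at least three times the standard deviation of buffer wells, a nonspecific response in parental cells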
HEK293 Ca counter = calcium response in parental HEK293 cells, primary screen, counter-screen for MrgX1 allosteric activator project, cell-based, Fluo-4 calcium flux, duplicate; shares compounds with MrgX1 antag; Fluo-4 fluorescence ratio; active compounds read high; fluorescence ratio F(max-min)/F0 at 10 µM; 0.4% of 4,000 active; AID 624114, 2012;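 active = calcium fluorescence ratio, averaged over duplicates, at least 3 SD of the buffer-well ratio, meaning a nonspecific response in receptor-free cells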;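 also: untransfected parental HEK293 lacking MrgX1 used as counterscreen for MrgX1 allosteric activators; fluorescence change taken during the second addition on a kinetic imager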
HEK293 Ca cntr2 = calcium response in parental HEK293 cells, primary screen, counter-screen for MrgX1 agonist project, cell-based, Fluo-4 calcium flux, duplicate, agonist mode; Fluo-4 calcium fluorescence (FDSS); active compounds read high; fluorescence ratio F(max-min)/F0 at 10 µM; 8.7% of 4,000 active; AID 624115, 2012; shares compounds with MrgX1 antag;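 active = calcium fluorescence ratio at least three times the spread of buffer wells, meaning a non-specific response in parental cells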
Large screens that a line does not name were inactive (follow-up assays come after a bar, where shown). Rows were chosen to be rich in hits. Some 3.5% of all compounds tested hit in one or more screens of this group.

Cc1ccc(OCc2ccc(C(=O)N3CCCC3)o2)cc1C	RGS4 pot -7.9, MrgX1 antag -5.3 | RGS4 act valid 73 | M3R Ca counter 84 | MrgX1 antag conf 73% | HEK293 Ca flux inactive | HEK293 Ca counter inactive | HEK293 Ca cntr2 inactive
O=C(CN1CCN(c2ccccn2)CC1)Nc1cccc(Br)c1	none
COc1ccc2c(c1)Cc1sc(NC(C)=O)nc1-2	none
CCN(CC)CC#CCC(O)(c1ccccc1)C1CCCC1 (stereo unspecified)	RGS4 pot -7.9, MrgX1 antag -8.7 | RGS4 act valid 94 | M3R Ca counter 91 | MrgX1 antag conf inactive | HEK293 Ca flux inactive | HEK293 Ca counter inactive | HEK293 Ca cntr2 inactive
COc1cc(-c2nc3cc(C)ccn3c2NC2CCCCC2)ccc1-c1ccc(C(C)=O)cc1	none
Cc1ccc(C)c(-n2c3nc(=O)n(C)c(=O)c-3cc3ccccc32)c1	RGS4 pot -12 | RGS4 act valid inactive | M3R Ca counter inactive
O=C(NCc1ccco1)C1CCN(C(=O)c2ccc(Cl)cc2Cl)CC1	none
CCN(CC)CCOC(=O)c1c(C)oc2ccc(OC)cc12	RGS4 pot -7.83, MrgX1 antag -5.17 | RGS4 act valid 67.0 | M3R Ca counter 83.8 | MrgX1 antag conf inactive | HEK293 Ca flux inactive | HEK293 Ca counter inactive | HEK293 Ca cntr2 inactive
CCc1ccc(C(C(=O)NCc2ccc(OC)cc2)N(CCOC)C(=O)Cc2cccs2)cc1 (stereo unspecified)	none
CCOC(=O)N1CCN(C(=O)c2ccc3c(=O)n(Cc4ccc(Cl)cc4)c(=S)[nH]c3c2)CC1	none
Cc1ccc(O)c(C(=O)c2cnc3c(c2)COc2ccccc2-3)c1	RGS4 pot -9.3, MrgX1 antag -10 | RGS4 act valid 86 | M3R Ca counter 88 | MrgX1 antag conf inactive | HEK293 Ca flux inactive | HEK293 Ca counter inactive | HEK293 Ca cntr2 inactive
CC[C@@]12C(=O)N(c3ccc(OC)cc3)C(=O)N1[C@H](c1cccc(C)c1)[C@@H]1C(=O)N(Cc3ccccc3)C(=O)[C@@H]12	none
CCOC(=O)Cc1csc(NC(=O)c2sc3nc4c(C)cc(C)cc4cc3c2N)n1	RGS4 pot -8.6, MrgX1 antag -9.24 | RGS4 act valid 83.5 | M3R Ca counter 63.3 | MrgX1 antag conf inactive | HEK293 Ca flux inactive | HEK293 Ca counter inactive | HEK293 Ca cntr2 inactive
COc1ccc(S(=O)(=O)N2CCC(C(=O)NCCN3CCOCC3)CC2)cc1	none
Cc1cc(-c2cccs2)c2c(N)c(C(=O)c3ccc4c(c3)OCO4)sc2n1	RGS4 pot -7.9, MrgX1 antag -8.3 | RGS4 act valid 93 | M3R Ca counter 96 | MrgX1 antag conf inactive | HEK293 Ca flux 0.65 | HEK293 Ca counter inactive | HEK293 Ca cntr2 inactive
COCCn1ccc2c(OCC(=O)NCc3ccc(C)cc3)cccc2c1=O	none
COc1cc(NS(=O)(=O)c2ccc(NC(=O)/C=C/C(=O)O)cc2)nc(OC)n1	none
C=CCn1c(SCCN2CCCC2)nc2c([nH]c3ccccc32)c1=O	RGS4 pot -8.4, MrgX1 antag -4.6 | RGS4 act valid 64 | M3R Ca counter inactive | MrgX1 antag conf inactive | HEK293 Ca flux inactive | HEK293 Ca counter inactive | HEK293 Ca cntr2 inactive
Cc1cc2nc(-c3ccc(SCC(=O)Nc4ccc(S(=O)(=O)N5CCCC5)cc4)nc3)[nH]c2cc1C	none
